Results reported in ChEMBL document CHEMBL3272179, “Synthetic metabolites of neurohypophyseal hormones. (Des-9-glycinamide)oxytocin and (des-9-glycinamide, des-8-leucine)oxytocin” (1976).
Activity calls are given as the source filed them. The rule behind the calls is not given here. Positions of bridges follow the written chain, without caps; N, C: chain ends. Residues, ends and D or L forms follow the SMILES beside them.

Columns and labels:
Gallus gallus [1] = test: Inhibition of oxytocin-induced vasodepressor activity in conscious chicken; assay type: functional, organism-based
In short: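 Analog and oxytocin injected simultaneously into conscious chickens (minimum three), procedure of Coon. Oxytocin held at 5×10^-11 mol while analog dose was raised stepwise to 5×10^-4 mol. Read-out was inhibition of the oxytocin vasodepressor response.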

Rattus norvegicus [2] = test: Antidiuretic activity in inactin- and ethanol-anesthetized, hydrated Sprague-Dawley rat assessed as maximal depression of rate of urine flow; assay type: functional
In short: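 Six male Sprague-Dawley rats, anesthetized with Inactin and ethanol and hydrated. Method of Jeffers et al. as modified by Sawyer. The effective response was the maximal depression of urine flow rate. Four-point design or matches against USP Posterior Pituitary Reference Standard.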

Anura = test: Hydroosmotic activity in toad urinary bladder assessed as water transport; assay type: functional
In short: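 Water transport across toad urinary bladder measured by Bentley's method as modified by Eggena et al. At least five animals. Four-point design or matches against USP Posterior Pituitary Reference Standard.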

Rattus norvegicus [3] = test: Pressor activity in atropinized and urethane-anesthetized rat at 1 mg; assay type: functional, organism-based
In short: (§1)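 Minimum of five atropinized, urethane-anesthetized male rats, following U.S. Pharmacopeia procedures. Tested for agonist and antagonist activity at single doses up to 1 mg. USP Posterior Pituitary Reference Standard used as reference.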

[4] = Oxytocic activity in uterine horns of rat […]; assay type: functional
In short: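 Six isolated uterine horns from three rats in natural estrus, with estrus confirmed by vaginal smear on the assay morning. Holton method as modified by Munsick, in Mg2+-free van Dyke-Hastings bathing solution. Four-point design or matches against USP Posterior Pituitary Reference Standard.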

Gallus gallus [5] = test: Vasodepressor activity in conscious chicken; assay type: functional
In short: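 Conscious chickens, minimum three, procedure of Coon. Tested for agonist activity at up to 1 mg analog per injection. Four-point design or matches against USP Posterior Pituitary Reference Standard.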

Rattus norvegicus [6] = test: Pressor activity in atropinized and urethane-anesthetized rat; assay type: functional; in short: as §1

Structure (SMILES)	inhibition (Gallus gallus [1])	Activity (Rattus norvegicus [2]) [U/mg]	Activity (Anura) [×10⁻⁹ M]	Activity (Rattus norvegicus [3])	Activity [4] [U/mg]	Activity (Gallus gallus [5]) [U/mg]	Activity (Rattus norvegicus [6]) [U/mg]
CC[C@H](C)[C@@H]1NC(=O)[C@H](Cc2ccc(O)cc2)NC(=O)[C@@H](N)CSSC[C@@H](C(=O)N2CCC[C@H]2C(=O)N[C@@H](CC(C)C)C(=O)O)NC(=O)[C@H](CC(N)=O)NC(=O)[C@H](CCC(N)=O)NC1=O (H-CYIQNCPL-OH; disulfide 1-6)	Active	0.08	4	inactive	2.4	–	–
CC[C@H](C)[C@@H]1NC(=O)[C@H](Cc2ccc(O)cc2)NC(=O)[C@@H](N)CSSC[C@@H](C(=O)N2CCC[C@H]2C(=O)O)NC(=O)[C@H](CC(N)=O)NC(=O)[C@H](CCC(N)=O)NC1=O (H-CYIQNCP-OH; disulfide 1-6)	–	0.06	–	inactive	2.7	0.1	–
CC[C@H](C)[C@@H]1NC(=O)[C@H](Cc2ccc(O)cc2)NC(=O)[C@@H](N)CSSC[C@@H](C(=O)N2CCC[C@H]2C(=O)N[C@@H](CC(C)C)C(=O)NCC(N)=O)NC(=O)[C@H](CC(N)=O)NC(=O)[C@H](CCC(N)=O)NC1=O [OXYTOCIN]	–	2.1	2.3	–	546	507	3.1
